From ChEMBL document CHEMBL1126216, “Amide, urea, and carbamate analogues of the muscarinic agent [4-[[N-(3-chlorophenyl)carbamoyl]oxy]-2-butynyl]trimethylammonium chloride” (1992)

Columns and labels:
Rattus norvegicus [1] = assay: In vivo intrinsic pressor activity for its ability to maximally elevate arterial pressure in pithed rat.; type: functional, Artery
Method in brief: (§1)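 Male Sprague-Dawley rats (250-300 g), anesthetized with sodium amytal (125 mg/kg ip), intubated, pithed; body temperature held at 37 °C; 30 min stabilization. Ganglionic nicotinic block with pentolinium tartrate (18.5 μmol/kg iv) 20 min before agonist. Drugs in 0.9% saline, iv, 0.1 mL/100 g. Mean arterial pressure recorded; two or three compounds per rat; five to eight rats per compound.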

[2] = tested on: Muscarinic acetylcholine receptor M1 (Oryctolagus cuniculus)
Rattus norvegicus [3] = assay: In vivo intravenous dose required to produce a half maximal pressor response in the pithed rat.; type: functional; method in brief: as §1

| Compound | KA [2] | IPA (Rattus norvegicus [1]) | ED50 (Rattus norvegicus [3]) |
| --- | --- | --- | --- |
| CN(CC#CC[N+](C)(C)C)C(=O)Nc1cccc(Cl)c1 | 24.8 µM | 1 | 0.55 µmol/kg |
| CC(C#CC[N+](C)(C)C)N(C)C(=O)Cc1cccc(Cl)c1 (configuration not stated) | 416 µM | 1 | 1.48 µmol/kg |
| C[N+](C)(C)CC#CCOC(=O)Nc1cccc(Cl)c1 |  | 1 | 0.45 µmol/kg |
| CN(CC#CC[N+](C)(C)C)C(=O)Cc1cccc(Cl)c1 | 20.2 µM | 1 | 0.92 µmol/kg |

The next lines start with results.

| KA [2] | Compound | IPA (Rattus norvegicus [1]) | ED50 (Rattus norvegicus [3]) |
| --- | --- | --- | --- |
| 0.78 µM | C[C@H](C#CC[N+](C)(C)C)OC(=O)Nc1cccc(Cl)c1 | 1 | 0.18 µmol/kg |
| 0.49 µM | C[C@H](C#CC[N+](C)(C)C)OC(=O)Nc1ccc(Cl)cc1 | 0.8 | 0.039 µmol/kg |
| 0.48 µM | CC(C#CC[N+](C)(C)C)OC(=O)Nc1ccc(Cl)cc1 (racemic) | 0.75 | 0.029 µmol/kg |
| 0.18 µM | C[C@@H](C#CC[N+](C)(C)C)OC(=O)Nc1ccc(Cl)cc1 | 0.66 | 0.008 µmol/kg |
| 2.12 µM | C[C@@H](C#CC[N+](C)(C)C)OC(=O)Nc1cccc(Cl)c1 | 0.7 | 0.12 µmol/kg |
| 1.46 µM | CC(C#CC[N+](C)(C)C)OC(=O)Nc1cccc(Cl)c1 (racemic) | 0.76 | 0.09 µmol/kg |
| 83.3 µM | CC(C#CC[N+](C)(C)C)N(C)C(=O)Nc1cccc(Cl)c1 (configuration not stated) | 1 | 0.69 µmol/kg |
